Compound activity deposited in PubChem BioAssay by several laboratories.
This is a sample that favours compounds with a hit; in the whole collection about 2% have one here.
GPR7 antag: human neuropeptides B/W receptor 1 antagonism | P48145 | GPR7-expressing cells, fluorescence antagonist assay | inhibition, % at 4.4 µM | hit rate 1.1% among 290,000 | AID 1861; in the data active = inhibition above about 16%, passing the limit was not always enough;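 note: cells stimulated with the agonist NPW; 0% = agonist with vehicle and 100% = vehicle without agonist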
Target sequence (P48145 whole entry, looked up): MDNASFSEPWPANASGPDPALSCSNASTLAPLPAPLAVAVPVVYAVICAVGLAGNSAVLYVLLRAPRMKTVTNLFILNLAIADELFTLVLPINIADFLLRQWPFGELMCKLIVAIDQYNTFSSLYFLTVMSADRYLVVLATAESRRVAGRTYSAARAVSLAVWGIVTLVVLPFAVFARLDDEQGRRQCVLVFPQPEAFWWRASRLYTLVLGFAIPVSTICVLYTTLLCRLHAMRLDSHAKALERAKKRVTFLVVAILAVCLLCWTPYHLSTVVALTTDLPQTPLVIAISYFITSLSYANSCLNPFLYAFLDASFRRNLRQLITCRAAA
CRFR2-BP antag: CRF-BP/CRF-R2 complex antagonism; HEK293 CRF-R2/CRF-BP, CRF-induced calcium fluorescence; inhibition, % at 11.8 µM; hit rate 0.59% among 350,000;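 active = inhibition of the ligand-induced calcium signal above about 50% at the single tested concentration, limit read from the data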
TRPN1 ag: zebrafish TRPN1 (NompC) channel agonism; activation, % at 3 µM; AID 1424; HEK293 zebrafish TRPN1-YFP, Fluo-8 calcium fluorescence; 100% = response to 87 µM carbachol; hit rate 0.18% among 220,000;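 active = activation above its plate's cutoff, the mean activation of test wells on that plate plus 3 SD, cut at about 19% in these data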;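 note: 0% = DMSO alone and 100% = 87 µM carbachol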
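System: zebrafish TRPN1-YFP in HEK293 cells / Dosing: 3 µM single point / Timing: dye loading 1 h at 37 °C, then 30 min room temperature / Signal: Fluo-8 calcium fluorescence, excitation 470-495 nm, emission 515-575 nm / Read-out basis: percent activation from peak over basal fluorescence ratio, control-normalized / Control set: high carbachol 87 µM, low DMSO alone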
TRPML3 ag: human mucolipin-3 channel agonism; activation, % at 3 µM; hit rate 0.29% among 220,000; HEK293 TRPML3-YFP, Fluo-8 calcium fluorescence; 100% = the carbachol control signal; Q8TDD5;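 active = activation above its plate's cutoff, the mean activation of the plate's test wells plus 3 SD, cut at about 12% in these data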;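 note: 0% = DMSO only wells and 100% = carbachol wells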
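Test system: TRPML3-YFP stable HEK293 cells. Doses: single point at 3 µM. Incubation: dye loading 1 h 37 °C then 30 min ambient, 125 s read. Signal: Fluo-8 calcium dye fluorescence, ex 470-495, em 515-575 nm. Measure: percent activation from peak-to-basal fluorescence ratio, scaled between DMSO and carbachol.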
CRFBP-R2 agonist: agonists of human CRF-binding protein/CRF-R2 receptor complex; HEK293 CRF-R2/CRF-BP, calcium dye fluorescence (FLIPR); percent of saturating CRF peptide response; activation, % at 13.2 µM; hit rate 0.46% among 350,000;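 active = activation of at least 50%, plus an integration ratio under a set limit after plate pattern correction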;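 note: plate controls were neutral control wells without compound for no effect and CRF at EC100 for full effect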
Numbers without * were called inactive.

For COc1cc2c(cc1OC)C(c1cccs1)N(C(=O)C(C)C)CC2 (configuration not stated) the results were GPR7 antag 18*, CRFR2-BP antag 5, TRPN1 ag -1, TRPML3 ag 0 and CRFBP-R2 agonist 0.
COc1ccc(C2=CC(c3ccc(C)cc3)n3nnnc3N2)cc1 (configuration not stated) was read as GPR7 antag 6, CRFR2-BP antag -81, TRPN1 ag 0, TRPML3 ag 0 and CRFBP-R2 agonist 92*.
`CC1(C)CC(N2CCCC2)=CC(=[N+]2CCCCCC2)C1` gave GPR7 antag 26*, CRFR2-BP antag 21, TRPN1 ag 0, TRPML3 ag 0 and CRFBP-R2 agonist -3.
`CC(C)CN1CCC(=O)N(CCSc2ccccc2)CC1` gave GPR7 antag 1, CRFR2-BP antag -3 and CRFBP-R2 agonist 0.
O=C1CCC/C(=N/NC(=O)c2sc3ccccc3c2Cl)C1 was read as GPR7 antag -2, CRFR2-BP antag -57, TRPN1 ag 10, TRPML3 ag 6 and CRFBP-R2 agonist 53*.
`CN(C)c1cccc(C(=O)NNC(=O)CSc2ccccc2)c1` gave GPR7 antag -4, CRFR2-BP antag 1 and CRFBP-R2 agonist 0.
Screening O=C(Nc1ccccn1)c1ccc(Cl)c([N+](=O)[O-])c1 returned GPR7 antag -3, CRFR2-BP antag 7, TRPN1 ag -1, TRPML3 ag 0 and CRFBP-R2 agonist 0.
`CN1C(c2ccc(F)cc2)=CS/C1=C(/C#N)c1nnc(N2CCOCC2)n1-c1ccccc1` gave GPR7 antag 3, CRFR2-BP antag 95*, TRPN1 ag 0, TRPML3 ag 1 and CRFBP-R2 agonist -2.
CN(C)NC(=S)Nc1ccc2nc(-c3ccccn3)c(-c3ccccn3)nc2c1 was read as GPR7 antag -13, CRFR2-BP antag -17, TRPN1 ag 1, TRPML3 ag 1 and CRFBP-R2 agonist 59*.
For CC(=O)NC(=S)Nc1cccc([N+](=O)[O-])c1 the results were GPR7 antag -14, CRFR2-BP antag 5, TRPN1 ag 3, TRPML3 ag 1 and CRFBP-R2 agonist 1.
Screening CSc1ccccc1NC(=O)CN(C)C(=O)CNC(=O)c1ccc(Oc2ccccc2)cc1 returned CRFR2-BP antag -8 and CRFBP-R2 agonist -1.
`CNc1nc(C)nc(-n2nc(C)cc2C)n1` gave GPR7 antag -1, CRFR2-BP antag -12, TRPN1 ag 4, TRPML3 ag 0 and CRFBP-R2 agonist -1.
For O=C(O)c1cc([N+](=O)[O-])ccc1Oc1ccccc1 the results were CRFR2-BP antag 23 and CRFBP-R2 agonist -1.
Cc1nc(-c2c(C(F)(F)F)noc2-c2ccc(O)cc2O)cs1 was read as GPR7 antag 7, CRFR2-BP antag 54*, TRPN1 ag 2, TRPML3 ag 1 and CRFBP-R2 agonist -8.
Screening NC(=O)C1CCCN(C(=O)CCC(=O)c2cccs2)C1 (configuration not stated) returned CRFR2-BP antag -1 and CRFBP-R2 agonist 3.
`COc1cc(C=O)ccc1Oc1ccc(S(=O)(=O)N2CCOCC2)cc1[N+](=O)[O-]` gave CRFR2-BP antag 0 and CRFBP-R2 agonist 0.
`CCC(C)(C)n1nnnc1C(c1ccc(OC)c(OC)c1)N1CCN(c2ccccc2)CC1` (configuration not stated) gave GPR7 antag 18*, CRFR2-BP antag 0, TRPN1 ag -1, TRPML3 ag 0 and CRFBP-R2 agonist -1.
`CCOC(=O)C1CCCN(C(=O)COC(=O)c2cccs2)C1` (configuration not stated) gave CRFR2-BP antag 95* and CRFBP-R2 agonist -2.
`Cc1c(NC2=C(Cl)C(=O)N(c3ccccc3)C2=O)c(=O)n(-c2ccccc2)n1C` gave GPR7 antag -4, CRFR2-BP antag 19, TRPN1 ag 0, TRPML3 ag 1 and CRFBP-R2 agonist -1.
`CCOC(=O)C(Sc1cc(-c2ccccc2)nc2ncnn12)C(C)=O` (configuration not stated) gave GPR7 antag 8, CRFR2-BP antag -26, TRPN1 ag 4, TRPML3 ag 2 and CRFBP-R2 agonist 2.
Screening CCOc1ccc(NC(=O)CN(C)C(=O)c2cc3c(s2)CCC3)cc1OCC returned CRFR2-BP antag 14 and CRFBP-R2 agonist -1.
For COc1cc(SC)ccc1C(=O)OCC(=O)N1CC(=O)Nc2ccccc21 the results were CRFR2-BP antag -11 and CRFBP-R2 agonist -3.
Screening Cc1ccc(S(=O)(=O)Nc2ccc(NC(=O)c3c(F)c(F)c(F)c(F)c3F)cc2)cc1 returned GPR7 antag 78*, CRFR2-BP antag -80, TRPN1 ag 27*, TRPML3 ag 5 and CRFBP-R2 agonist 58*.
O=C(COc1coc(CN2CCN(Cc3ccccc3)CC2)cc1=O)Nc1ccccc1 was read as CRFR2-BP antag 15 and CRFBP-R2 agonist 2.
For COc1ccc(-c2c(-c3cc(OC)cc(OC)c3)n(C)c3ccc(Br)cc23)cc1 the results were CRFR2-BP antag 1 and CRFBP-R2 agonist 0.
For C[C@H]1CN(S(=O)(=O)c2ccc3c(c2)OCCO3)CCN1S(=O)(=O)c1c(F)cccc1F the results were CRFR2-BP antag 9 and CRFBP-R2 agonist -1.
Screening COCCCn1c(SCC(=O)Nc2ccccc2F)nnc1-c1ccoc1C returned GPR7 antag 4, CRFR2-BP antag 103* and CRFBP-R2 agonist -1.
`COc1cc2[nH]c(=O)n(C3CCCCC3)c(=O)c2cc1OC` gave GPR7 antag -10, CRFR2-BP antag 20, TRPN1 ag 0, TRPML3 ag 1 and CRFBP-R2 agonist 1.
Screening COCCn1nnnc1C(c1ccccc1)N1CCN(C)CC1 (configuration not stated) returned GPR7 antag 9, CRFR2-BP antag 22, TRPN1 ag -1, TRPML3 ag 0 and CRFBP-R2 agonist -1.
Screening Cc1ccc(-c2noc(-c3c(C)noc3C)n2)cc1 returned GPR7 antag -14, CRFR2-BP antag -3, TRPN1 ag 1, TRPML3 ag 1 and CRFBP-R2 agonist 0.
C=CCn1cnc2c(c1=O)c1nc3ccccc3nc1n2/N=C/c1cccc(OC)c1OC was read as CRFR2-BP antag 54* and CRFBP-R2 agonist 0.
For O=C(CC1CCCCC1)c1c(O)c2ccccc2oc1=O the results were GPR7 antag -8, CRFR2-BP antag 37, TRPN1 ag 1, TRPML3 ag 0 and CRFBP-R2 agonist 70*.
`Cc1ccccc1OCCC(=O)Nc1cc(S(=O)(=O)N2CCCCC2)ccc1N1CCN(C)CC1` gave CRFR2-BP antag -37 and CRFBP-R2 agonist 68*.
`CC1CCCCC1NS(=O)(=O)c1ccc(S(=O)(=O)N2CCCC2)cc1` (configuration not stated) gave GPR7 antag 15*, CRFR2-BP antag -2, TRPN1 ag 9, TRPML3 ag 0 and CRFBP-R2 agonist -1.
Cc1ccccc1C1NC(c2ccccc2C)C(C)C(=O)C1C (configuration not stated) was read as GPR7 antag -8, CRFR2-BP antag 21 and CRFBP-R2 agonist -1.
